Series [1] concerns the target T1, Estrogen receptor (Homo sapiens) (UniProt P03372).
T1 sequence (whole entry): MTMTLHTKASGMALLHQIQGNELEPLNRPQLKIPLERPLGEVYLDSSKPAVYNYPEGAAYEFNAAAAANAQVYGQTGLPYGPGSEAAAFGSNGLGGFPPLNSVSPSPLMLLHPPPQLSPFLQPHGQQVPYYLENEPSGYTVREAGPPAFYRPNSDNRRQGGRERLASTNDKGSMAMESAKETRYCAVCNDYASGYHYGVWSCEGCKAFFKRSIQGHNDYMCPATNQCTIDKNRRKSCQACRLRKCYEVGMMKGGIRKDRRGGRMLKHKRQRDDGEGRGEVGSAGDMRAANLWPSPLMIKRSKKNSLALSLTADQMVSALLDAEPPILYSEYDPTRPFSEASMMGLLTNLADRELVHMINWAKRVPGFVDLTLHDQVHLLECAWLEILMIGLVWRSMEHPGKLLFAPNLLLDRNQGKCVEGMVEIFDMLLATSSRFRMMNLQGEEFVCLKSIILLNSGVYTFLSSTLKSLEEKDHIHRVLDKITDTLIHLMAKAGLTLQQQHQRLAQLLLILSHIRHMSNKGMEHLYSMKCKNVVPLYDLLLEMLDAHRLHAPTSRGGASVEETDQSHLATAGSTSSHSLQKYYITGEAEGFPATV
Put plainly: Displacement of [3H]E2 from human recombinant ERalpha at 3 nM after 16 to 20 hrs by cell-free assay. A digest of the protocol: (§1)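 Recombinant human ERα (1 nM, [3H]-E2 3 nM) or ERβ (4 nM, [3H]-E2 10 nM) incubated with test compound, 5% DMSO final, for 16–20 h at 4 °C. Nonspecific binding set with 100-fold unlabeled E2. Complexes bound to hydroxyapatite, washed three times, counted by liquid scintillation. Compounds tested at 1000-fold the [3H]-E2 level (3 µM ERα, 10 µM ERβ). Below 50% displacement classed RBA <0.1%.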
A general note: Loss of bound radioactivity is the signal in a displacement assay; it reports binding, not function.

The target in series [2] is Estrogen receptor beta (Homo sapiens) (UniProt Q92731). Put plainly: Displacement of [3H]E2 from human recombinant ERbeta at 10 nM after 16 to 20 hrs by cell-free assay. A digest of the protocol: as §1
Sequence of Estrogen receptor beta (Homo sapiens) (Q92731 whole entry): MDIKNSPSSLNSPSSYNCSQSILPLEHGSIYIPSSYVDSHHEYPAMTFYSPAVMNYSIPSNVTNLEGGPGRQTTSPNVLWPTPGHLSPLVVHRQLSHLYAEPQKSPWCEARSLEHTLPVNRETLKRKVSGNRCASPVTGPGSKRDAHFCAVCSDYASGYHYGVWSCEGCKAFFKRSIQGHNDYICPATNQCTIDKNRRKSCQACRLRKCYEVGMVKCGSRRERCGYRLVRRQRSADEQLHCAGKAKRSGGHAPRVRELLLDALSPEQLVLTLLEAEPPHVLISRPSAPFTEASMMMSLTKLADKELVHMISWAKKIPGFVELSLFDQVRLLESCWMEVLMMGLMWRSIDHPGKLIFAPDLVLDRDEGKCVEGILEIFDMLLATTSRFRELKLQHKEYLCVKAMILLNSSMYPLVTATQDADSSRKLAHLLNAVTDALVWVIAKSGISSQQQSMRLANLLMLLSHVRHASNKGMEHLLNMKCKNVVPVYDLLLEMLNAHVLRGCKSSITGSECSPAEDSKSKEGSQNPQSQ
The nature of series [3]: Drug metabolism in human liver microsome S9 fraction assessed as didemethylation metabolite formation by LC-MS/MS analysis. The note with it: microsomes. The format is ADME.
The species named for the next series is Homo sapiens. Nature of the series: Selectivity factor, ratio of IC50 for human placental cytosolic17beta-HSD1 to IC50 for human placental microsomal 17beta-HSD2.
Series [4] deals with T2, 17-beta-hydroxysteroid dehydrogenase type 1 (Homo sapiens, UniProt P14061).
T2 sequence (P14061 whole entry): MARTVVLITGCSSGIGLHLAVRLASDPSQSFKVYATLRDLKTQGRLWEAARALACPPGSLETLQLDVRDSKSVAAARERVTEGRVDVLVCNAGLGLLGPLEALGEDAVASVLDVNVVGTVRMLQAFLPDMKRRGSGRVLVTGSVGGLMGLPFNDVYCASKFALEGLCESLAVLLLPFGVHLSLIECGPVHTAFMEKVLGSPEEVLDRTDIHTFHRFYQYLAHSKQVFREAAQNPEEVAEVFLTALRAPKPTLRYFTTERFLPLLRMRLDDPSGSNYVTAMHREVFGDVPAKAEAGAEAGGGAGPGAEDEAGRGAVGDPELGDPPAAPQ
Nature of the series: Displacement of [3H]E1 from human placental cytosolic17beta-HSD1 after 10 mins by cell-free assay. In a few lines: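 Cytosolic 17β-HSD1 from human placenta, ammonium sulfate precipitated. Enzyme incubated with NADH 500 µM, test compound and unlabeled plus [3H]-E1 (final 500 nM) for 10 min at 37 °C. Reaction stopped with HgCl2 and extracted with ether. E1/E2 separated by C18 RP HPLC (acetonitrile/water 45:55) with radioflow detection. Activity taken as % conversion. Percent inhibition read at 1 µM.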

Series [5] is described as follows: Half-life in human liver microsome S9 fraction at 1 uM up to 60 mins by LC-MS/MS analysis. Type of series: ADME, microsomes. In a few lines: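 Sampled at 0, 5, 15 and 60 min and quenched with 2 volumes cold acetonitrile containing internal standard. Remaining parent quantified by LC-MS/MS to give t1/2.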
(In general: Microsomes from liver hold many membrane-bound enzymes, among them those of drug oxidation.)

Series [6] has as its target T3, 17-beta-hydroxysteroid dehydrogenase type 2 (Homo sapiens, UniProt P37059).
T3 sequence (P37059 whole entry): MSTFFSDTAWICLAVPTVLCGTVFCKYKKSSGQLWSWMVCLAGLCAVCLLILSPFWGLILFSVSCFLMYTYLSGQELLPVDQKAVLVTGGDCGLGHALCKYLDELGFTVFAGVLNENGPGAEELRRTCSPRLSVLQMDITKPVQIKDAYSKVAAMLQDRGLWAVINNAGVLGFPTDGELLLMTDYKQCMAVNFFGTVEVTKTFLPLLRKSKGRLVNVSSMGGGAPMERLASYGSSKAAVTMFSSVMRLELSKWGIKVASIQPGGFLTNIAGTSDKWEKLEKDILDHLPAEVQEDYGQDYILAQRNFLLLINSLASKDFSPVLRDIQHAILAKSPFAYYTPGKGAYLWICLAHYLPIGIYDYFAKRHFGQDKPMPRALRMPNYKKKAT
Put plainly: Displacement of [3H]E2 from human placental microsomal 17beta-HSD2 after 20 mins by cell-free assay. In a few lines:
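Microsomal 17β-HSD2 from human placenta, 150,000 g pellet. Started with unlabeled plus [3H]-E2 (final 500 nM), stopped after 20 min with HgCl2, ether-extracted. E1/E2 resolved by radio-HPLC, giving % conversion. Inhibition read at 1 µM.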

A short description of series [7]: Drug metabolism in human liver microsome S9 fraction assessed as acid metabolite formation by LC-MS/MS analysis. The format is ADME. The note with it: microsomes.
A short description of series [8]: Drug metabolism in human liver microsome S9 fraction assessed as demethylation/hydroxylation metabolite formation by LC-MS/MS analysis. The format is ADME. Conditions: microsomes.
Series [9] can be described thus: Half-life in human liver microsome S9 fraction at 3 uM up to 45 mins by LC-MS/MS analysis. The format is ADME, microsomes.
Series [10] can be described thus: Drug metabolism in human liver microsome S9 fraction assessed as di-hydroxylation metabolite formation by LC-MS/MS analysis. The format is ADME. Conditions: microsomes.
The nature of series [11]: Drug metabolism in human liver microsome S9 fraction treated with N-Methyl-N,5-bis(3-methylphenyl)thiophene-2-carboxamide by LC-MS/MS analysis. Conditions: microsomes. The format is ADME.

Each structure is given as a SMILES string.

One may read the inhibition as the percentage by which the read-out fell short of the control. The term IC50 denotes the point on the concentration scale where inhibition reaches its midpoint. Low values mean inhibition by little substance, high ones a need for much substance. As a reminder, the half-life is the time in which the quantity being followed falls by half. A low value points to rapid decline.

As to `Cc1cccc(-c2ccc(C(=O)N(C)c3cccc(C)c3)cc2)c1`, the values for the inhibition in series [1] and in series [2] were 8% and 11%, respectively.

Turning to `Cc1cccc(-c2ccc(C(=O)N(C)c3cccc(C)c3)s2)c1`, the inhibition came out at 12% in series [1] and 21% in series [2]. In addition, in [3], the Drug metabolism entry was “metabolite_notdetected”.

In the case of `Cc1cccc(-c2cnc(C(=O)N(C)c3cccc(C)c3)s2)c1`, in the series filed under Homo sapiens, the Ratio IC50 turned out to be 51. The IC50 in [4] was 25300 nM; in [6], 499 nM. In addition, the half-life at 1 µM in series [5] is 5 min. In addition, the values for the inhibition in series [1] and in [2] were 9% and 0%, respectively.

In the case of `COc1cccc(-c2ccc(C(=O)N(C)c3cccc(OC)c3)s2)c1`, the Drug metabolism entry in series [7] and in series [8] was “metabolite_notdetected” each time.

Take `Cc1ccc(-c2ccc(C(=O)N(C)c3cccc(C)c3)s2)cc1`: the inhibition in [1] came out at 11%; in [2], 34%.

For the compound `Cc1ccc(-c2ccc(C(=O)N(C)c3ccccc3C)s2)cc1`, in the series listed under Homo sapiens, the Ratio IC50 was 3. The IC50 was determined as 698 nM in series [4] and 225 nM in series [6]. In addition, in [5], the half-life at 1 µM amounted to 22 min.

Turning to `Cc1cccc(-c2ccc(C(=O)N(C)c3cccc(Cl)c3)s2)c1`, the Ratio IC50 in the series filed under Homo sapiens worked out at 29. The values for the IC50 in [4] and in series [6] were 9410 nM and 327 nM, respectively. For the same compound, the inhibition in series [1] turned out to be 16%; in series [2] it was 11%.

In [9], `COc1cccc(N(C)C(=O)c2ccc(-c3cccc(N(C)C)c3)s2)c1` displayed a half-life at 3 µM of 29 min.

In turn, `COc1cccc(N(C)C(=O)c2ccc(-c3cccc(OC)c3F)s2)c1` gave a half-life at 1 µM in series [5] of 12 min.

As to `COc1cc(-c2cccc(C)c2)sc1C(=O)N(C)c1cccc(C)c1`, the Ratio IC50 in the series listed under Homo sapiens is 132. For the same compound, the half-inhibitory concentration (IC50) is 16700 nM in series [4] and 127 nM in [6].

As for `COc1cccc(N(C)C(=O)c2ccc(-c3cccc(C)c3)s2)c1`, the Drug metabolism result in series [7], in [3] and in series [10] was “metabolite_notdetected” in each case.

For the compound `Cc1ccc(N(C)C(=O)c2ccc(-c3ccc(C)c(C)c3)s2)cc1`, the inhibition was 5% in series [1] and 4% in series [2].

Take `Cc1cccc(N(C)C(=O)c2ccc(-c3cccc(CO)c3)s2)c1`: the Drug metabolism result in series [11] was “metabolite_notdetected”.

Values taken from ChEMBL document CHEMBL3351241, “Metabolic stability optimization and metabolite identification of 2,5-thiophene amide 17β-hydroxysteroid dehydrogenase type 2 inhibitors” (Eur J Med Chem, 2014).
